Screening results (PubChem BioAssay)
The list is not random: actives were taken first. Their share in the collection is about 2.2%.
HNF4A DNA FP: change in binding of human HNF4A to DNA, primary screen, biochemical, fluorescence polarization, FITC-DNA; 360,000 tested, 0.3% active; activity change, % at 10 µM; 1 h; Hepatocyte nuclear factor 4-alpha (Homo sapiens), P41235; in the data active means activity change above about 30%, passing the limit was not always enough
CSN deneddyl inh: inhibitors of CSN-mediated cullin deneddylation, primary screen, biochemical, fluorescence polarization, uHTS | COP9 signalosome complex subunit 5 (Homo sapiens), Q92905 | inhibition, % at 12.5 µM | 360,000 tested, 0.38% active | Purified CSN, SCF-Nedd8-OG deneddylation;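 active means pattern-corrected inhibition above about 35%, with an unprinted fluorescence ratio check between 0.5 and 1.5, limit read from the data, passing the limit was not always enough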;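 further: 0% = enzyme with substrate and 100% = substrate without enzyme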
Target sequence (Q92905 whole entry, looked up, one chain of several): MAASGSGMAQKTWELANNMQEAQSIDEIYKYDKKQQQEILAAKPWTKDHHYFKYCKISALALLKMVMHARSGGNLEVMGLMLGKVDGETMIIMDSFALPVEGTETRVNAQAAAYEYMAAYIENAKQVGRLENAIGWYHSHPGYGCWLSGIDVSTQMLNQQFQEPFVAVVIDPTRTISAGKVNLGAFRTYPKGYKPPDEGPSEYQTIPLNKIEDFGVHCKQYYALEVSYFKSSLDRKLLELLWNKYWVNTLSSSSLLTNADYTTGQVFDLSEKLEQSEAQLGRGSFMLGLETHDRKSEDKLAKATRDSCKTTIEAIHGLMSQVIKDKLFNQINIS
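Test system: Human Csn5 produced in HEK293T cells | Compound: 12.5 µM single point | Times: 90 min, room temperature | Signal: Fluorescence polarization readout | Read-out basis: % inhibition of substrate cleavage by Csn5 | Controls: no-enzyme wells high, enzyme-with-substrate wells low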
Exocytosis inh: LAMP-1 surface exposure blockers, TALL-104 cells – cell-based, flow cytometry, MLPCN library, primary screen; TALL-104 LAMP-1 surface exposure; cells stimulated with thapsigargin and PMA; inhibition, % at 10 µM; 360,000 tested, 0.66% active; AID 651702, 2012;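 active means inhibition above about 55%, limit read from the data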
Myeloid diff MLP: induction of myeloid progenitor differentiation, primary screen, cell-based, flow cytometry, MLPCN library. ER-HoxA9 myeloid progenitors, lysozyme-GFP differentiation. calls only at 10 µM. 360,000 tested, 1% active. AID 624256, 2012;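 active means normalized GFP-positive differentiation at or above the plate's own cutoff, the solvent-only control mean plus 3 SD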;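 further: cells exposed to compound for four days before flow analysis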
Myeloid diff CP1: inducers of myeloid progenitor differentiation, confirmation, cell-based, GFP/Mac1 flow cytometry, cherry pick 01 | shares compounds with Myeloid diff MLP | ER-HoxA9 myeloid progenitors, GFP/Mac1 double-positive flow | calls only | 2,300 tested, 2% active;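 active means share of green or green-and-red cells above 9 and 9% in run 1 or 4 and 3% in run 2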
GFP autofluor: compound fluorescence in myeloid differentiation counter-screen; shares compounds with Myeloid diff MLP; fluorescence response, % (concentration not given with the values); 2,300 tested, 7.4% active; ER-HoxA9 myeloid progenitors, no estrogen, GFP autofluorescence flow cytometry; vehicle wells 0%, positive control 100%;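 active means over 5% cells positive for green fluorescent reporter, or over 2% positive for both it and APC stain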;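 further: range taken on the double positive population between DMSO and positive control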
The depositor's hits bear a star; i = inactive; ? = inconclusive; nt = no result shown; + = active, no number.

SMILES	HNF4A DNA FP	CSN deneddyl inh	Exocytosis inh	Myeloid diff MLP	Myeloid diff CP1	GFP autofluor
CCN(CC)CC(O)Cn1c2ccccc2c2ccccc21 (centres undefined)	3	1	0	i	nt	nt
CCOC(=O)c1ccc(N=c2sc(C(=O)OC)cc(=O)n2Cc2ccc3c(c2)OCO3)cc1	1	6	-1	i	nt	nt
Cc1cccc(NCC(=O)NNC(=S)Nc2ccccc2)c1	-2	2	-1	i	nt	nt
CCN(CC(=O)Nc1ccc2c(c1)OCCO2)CC(=O)Nc1ccc(C)c([N+](=O)[O-])c1	4	1	-3	i	nt	nt
O=C(CSc1nc2ccccc2n1CC(=O)N1CCCC1)NCc1ccc2c(c1)OCO2	3	-1	3	i	i	0
CN1/C(=C/C=C/c2n(C)c3cc([N+](=O)[O-])c([N+](=O)[O-])cc3[n+]2C)C(C)(C)c2ccccc21	95*	11	-4	+	i	7.2*
O=C(N/N=C/c1ccc[nH]1)c1ccc(COc2cccc3cccnc23)cc1	-4	1	-1	+	i	0
COc1cccc(NC(=O)N2CCCC2C(=O)NCc2ccc(Cl)cc2)c1 (centres undefined)	-3	3	-6	i	i	0
COc1ccc(C(=O)Nc2cccc(C(=O)N/N=C/c3ccc(OC)cc3OC)c2)cc1	0	2	-1	i	i	0
CC(Sc1nnnn1-c1ccc(O)cc1)C(=O)NNC(=O)c1ccc(F)cc1 (centres undefined)	-2	1	-11	i	nt	nt
COCCN=C1N[C@@H](c2ccccc2)C(C(=O)OC)=C(C)N1Cc1ccccc1	-2	2	1	i	nt	nt
Cc1ccc(-c2csc3nc[nH]c(=O)c23)cc1	6	-3	-2	i	nt	nt
CC12C(=O)N(CCC(=O)O)C(=O)C1C1C=CC2C1 (centres undefined)	-1	1	-1	+	i	0
CCOC(=O)c1ccc(N=c2sc(C(=O)OC)cc(=O)n2C2CC2)cc1	-4	-4	0	i	i	0
CCCC1=[N+](CC(=O)c2ccccc2)CCn2cccc21	-3	-8	-2	i	i	3
CC(C)(C)NC(=O)CCc1nnc(Cc2c[nH]c3ccccc23)o1	-1	1	-3	i	nt	nt
CC1Cc2nc(SCC(=O)N3CCCc4ccccc43)n(C)c(=O)c2S1 (centres undefined)	-3	-3	-1	i	i	1
COc1ccc(C(=O)NCCc2ccccc2)cc1OC	-5	1	3	i	nt	nt
COCOCCn1cc(CN2CCS(=O)(=O)N(Cc3ccc(-c4ccc(Cl)cc4)cc3)C(C(C)C)C2=O)nn1 (centres undefined)	-3	-3	-5	i	nt	nt
CCOc1ccc(N(C)C(=O)CCc2nnc3ccc(N4CCC5(CC4)OCCO5)nn23)cc1	5	7	2	i	nt	nt
Cc1cc(NC(=O)C(C)Sc2nnc(NCc3ccco3)s2)no1 (centres undefined)	-2	2	-3	+	i	0
Cc1cccc(C(=O)NC(=S)Nc2ccc(Cc3ccncc3)cc2)c1	2	3	-2	i	nt	nt
CC(=O)Nc1c(Cl)cc2c(c1Cl)Cc1cc(C#N)ccc1-2	0	3	-3	i	nt	nt
Cc1nc(Nc2cccc(Cl)c2)c2oc3ccccc3c2n1	-2	-1	38	i	nt	nt
Oc1ccc(CNc2ccccc2)c2cccnc12	5	-1	2	i	nt	nt
Cc1cc2cc(CN(CC3CCCO3)C(=S)Nc3ccccc3)c(=O)[nH]c2cc1C (centres undefined)	1	3	-2	+	i	5
Cc1nc2c(oc3ccccc32)c(=O)o1	8	5	3	+	i	0
CC(C)N(C(=O)[C@H]1C[C@H](CC(=O)NCc2cccc(C(F)(F)F)c2)C(=O)N2CCc3c([nH]c4cc(-c5ccco5)ccc34)[C@]12C)C(C)C	2	4	19	?	i	0
